The results in this text go back to ChEMBL document CHEMBL1159358, “Cytotoxic prenylflavanones from Taiwanese propolis” (J Nat Prod, 2003).

In assay [1] the test system is Radical scavenging activity. Put plainly: Antioxidant activity against DPPH radical scavenging activity at 3.125 ug/ml. It counts as functional. In a few lines: (§1)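 Scavenging of DPPH radical: sample in methanol (3.125, 6.25, 12.5, 25.0 µg/mL final) mixed 1:1 with 0.15 mM DPPH in methanol; absorbance change at 517 nm followed for 1 min. Percent scavenged = 100 × (A0 − Ai)/A0, A0 being initial DPPH absorbance.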

The test system of assay [2] is Radical scavenging activity. Put plainly: Antioxidant activity against DPPH radical scavenging activity at 25 ug/ml. In kind it is functional. In a few lines:
as §1

Assay [3] concerns Radical scavenging activity. Put plainly: Antioxidant activity against DPPH radical scavenging activity at 12.5 ug/ml. It counts as functional. In outline: as §1
Assay [4] relates to Radical scavenging activity. Briefly: Antioxidant activity against DPPH radical scavenging activity at 6.25 ug/ml. In kind it is functional. In a few lines:
as §1

Assay [5] deals with HL-60. Briefly: Cytotoxicity against human HL60 cells at >15 ug/ml after 24 hrs by trypan blue exclusion assay. It counts as functional, cell-based. In a few lines:
(§2)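 HL-60 cells grown in RPMI 1640 with 10% FBS and 1% penicillin/streptomycin, 37 °C, 5% CO2. Seeded at 1 × 10^5 cells/well and exposed to various compound concentrations for 24 h. Cells counted; viability by trypan blue exclusion.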

The test system of assay [6] is Melanoma cell. Put plainly: Induction of apoptosis in human Melanoma cells assessed as accumulation at subG1 at 15 ug/mL after 6 hrs by flow cytometry analysis.
For assay [7], the system named is Melanoma cell. Briefly: Cytotoxicity against human Melanoma cells after 24 hrs by trypan blue exclusion assay. In kind it is functional, cell-based. In a few lines:
(§3)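 Human melanoma and C6 glioma cells grown in DMEM with 10% FBS and 1% penicillin/streptomycin, 37 °C, 5% CO2. Seeded at 1 × 10^5 cells/well and exposed to various compound concentrations for 24 h. Cells counted; viability by trypan blue exclusion.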

Assay [8] relates to C6. Put plainly: Cytotoxicity against rat C6 cells after 24 hrs by trypan blue exclusion assay. In kind it is functional, cell-based. The conditions noted are these: C6, 24 h. In outline: as §3
Assay [9] deals with Radical scavenging activity. Put plainly: Antioxidant activity against DPPH radical scavenging activity. It counts as functional. In a few lines:
as §1

The test system of assay [10] is HL-60. Briefly: Cytotoxicity against human HL60 cells after 24 hrs by trypan blue exclusion assay. It counts as functional, cell-based. As to conditions: HL-60, 24 h. In a few lines: as §2
Assay [11] relates to C6. Put plainly: Cytotoxicity against rat C6 cells at >15 ug/m after 24 hrs by trypan blue exclusion assay. It counts as functional, cell-based. In outline:
as §3

Assay [12] has as its system Melanoma cell. Briefly: Induction of apoptosis in human Melanoma cells assessed as accumulation at subG1 at 15 uM after 24 hrs by flow cytometry analysis. In kind it is functional. The conditions noted are these: in the assay text read “15 ug/mL” for “15 uM”. In outline:
(§4)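 Melanoma cells (1 × 10^6 per 60 mm dish) preincubated 12 h, then exposed to 15 µg/mL compound or DMSO for 0, 3, 6, 12 or 24 h. Cells fixed in ice-cold ethanol at −20 °C overnight, treated with Triton X-100/RNase A 30 min at 37 °C, stained with propidium iodide. Sub-G1 (lower DNA content) fraction measured by flow cytometry.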

The test system of assay [13] is Melanoma cell. Briefly: Induction of apoptosis in human Melanoma cells assessed as accumulation at subG1 at 15 uM after 12 hrs by flow cytometry analysis. It counts as functional. As to conditions: in the assay text read “15 ug/mL” for “15 uM”. In outline:
as §4

The test system of assay [14] is HL-60 (Homo sapiens). Briefly: Induction of apoptosis in human HL-60 cells assessed as DNA fragmentation at 5 ug/ml after 24 hrs by agarose gel electrophoresis.
The subject of assay [15] is Melanoma cell. Briefly: Induction of apoptosis in human Melanoma cells assessed as accumulation at subG1 at 15 ug/mL after 3 hrs by flow cytometry analysis.

Converted amounts (≈) assume the structure as drawn. The source made the active and inactive calls. No cut-off for these calls is given here.

With `O=C(/C=C/c1ccc(O)c(O)c1)OCCc1ccccc1`, the Activity in assay [1] was determined as 39.1%; in assay [2], 99.8%; in assay [3], 98.5%; in [4], 85.5%.

For the compound `C/C(=C/Cc1c([C@@H]2CC(=O)c3c(O)cc(O)cc3O2)ccc(O)c1O)CCCC(C)(C)O` [PROPOLIN A], the Activity in assay [1] was 36%; in assay [2] it was 99.5%; in [6], 15.22%; in assay [3], 92.1%; in assay [12], 40.95%; in [13], 23.93%. In addition, the Activity in assay [4] came to 72.2%; in assay [15], 15.01%. Also, the outcome in assay [5], in assay [11] and in assay [14] was Active. Also, the IC50 was found to be 6 µg/mL (≈ 13.6 µM) in [7], 3.5 µg/mL (≈ 7.91 µM) in [8], 5 µg/mL (≈ 11.3 µM) in assay [9] and 7.5 µg/mL (≈ 16.9 µM) in assay [10].

Consider `C/C(=C\Cc1cc([C@@H]2CC(=O)c3c(O)cc(O)cc3O2)cc(O)c1O)CCCC(C)(C)O` [PROPOLIN B], for which the Activity worked out at 18.3% in assay [1], 94.7% in assay [2], 85.7% in [3] and 36.7% in assay [4]. For the same compound, the IC50 in assay [7] came out at 7.5 µg/mL (≈ 16.9 µM); in assay [8] it was 4 µg/mL (≈ 9.04 µM); in [9], 9 µg/mL (≈ 20.3 µM); in assay [10], 7.5 µg/mL (≈ 16.9 µM).
